The values below come from ChEMBL document CHEMBL1159115, “Piperidine-derived gamma-secretase modulators” (Bioorg Med Chem Lett, 2010).

The nature of experiment [1]: Inhibition of gamma-secretase expressed in african green monkey CV1 cells coexpressing Gal4 DNA-binding/transactivation domain assessed as inhibition of notch processing by luciferase reporter assay. In kind it is cell-based. Conditions: CV-1.
Experiment [2] addresses Gamma-secretase. Description: Inhibition of gamma-secretase in human SHSY5Y cells expressing human recombinant APP assessed as amyloid beta40 formation by ELISA. Type of experiment: cell-based. Particulars: sh-sy5y; in the assay text read “amyloid beta42 formation” for “amyloid beta40 formation”. The method in brief: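 SH-SY5Y cells overexpressing human APP Swedish variant exposed to compound for 48 h; Aβ40 (and Aβ42) in the cell medium quantified by ELISA, either Meso Scale Discovery or AlphaLISA format. Compounds also cross-screened for inhibition of Notch processing.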

The next experiment deals with CV-1. Description: Inhibition of gamma-secretase expressed in african green monkey CV1 cells coexpressing Gal4 DNA-binding/transactivation domain assessed as inhibition of notch processing by luciferase reporter assay at 20 uM. In kind it is cell-based.
For experiment [3], the target named is Gamma-secretase. Description: Inhibition of gamma-secretase in human SHSY5Y cells expressing human recombinant APP assessed as amyloid beta42 formation by ELISA. Type of experiment: cell-based. Particulars: sh-sy5y; in the assay text read “amyloid beta40 formation” for “amyloid beta42 formation”. The method in brief: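 SH-SY5Y cells overexpressing human APP Swedish variant were incubated with compound for 48 h. Secreted Aβ42 and Aβ40 were measured by immunoassay (MSD electrochemiluminescence or AlphaLISA).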

In experiment [4] the target is Gamma-secretase. In words: (§1) Inhibition of gamma-secretase in human SHSY5Y cells expressing human recombinant APP assessed as decrease in Abeta42 level after 24 hrs by DELFIA. In kind it is cell-based. Particulars: sh-sy5y.
Experiment [5] addresses T1, Gamma-secretase (Homo sapiens) (UniProt Q96BI3+Q9NZ42+Q8WW43+P49768+Q92542+P49810). Described as §1. In kind it is cell-based. Particulars: SH-SY5Y.
A further experiment concerns SH-SY5Y. In words: Cytotoxicity against human SH-SY5Y cells after 24 hrs by WST1 assay. In kind it is cell-based.
Experiment [6] concerns the target Gamma-secretase. Description: (§2) Inhibition of gamma-secretase in human SHSY5Y cells expressing human recombinant APP assessed as increase in Abeta38 level after 24 hrs by DELFIA. In kind it is cell-based. Conditions: sh-sy5y.
Experiment [7] deals with T1, Gamma-secretase (Homo sapiens). The experiment is described as §2. Conditions: SH-SY5Y. In kind it is cell-based.
Experiment [8] has the same target. In words: Inhibition of gamma-secretase in human SHSY5Y cells expressing human recombinant APP assessed as amyloid beta40 formation at 20 uM by ELISA. Conditions: SH-SY5Y.
Experiment [9] addresses Gamma-secretase. In words: Inhibition of gamma-secretase in human SHSY5Y cells expressing human recombinant APP assessed as decrease in total Abeta level after 24 hrs by DELFIA. Particulars: sh-sy5y. Type of experiment: cell-based.
The target in experiment [10] is Gamma-secretase. Description: Inhibition of gamma-secretase in human SHSY5Y cells expressing human recombinant APP assessed as effect on Abeta40 level after 24 hrs by DELFIA. In kind it is cell-based. Particulars: sh-sy5y.

In the case of `COCCC[C@H](c1ccc(C(F)(F)F)nc1)N1CC[C@@H](CC(=O)[O-])C[C@H]1c1ccc(C(F)(F)F)cc1.[Na+]`, the IC50 in [1] was over 20 µM. In addition, the pIC50 turned out to be 5 at Gamma-secretase [2] and 4.5 at Gamma-secretase [3]. Also, the inhibition in the experiment on CV-1 came to 10%.
In the case of `O=C(O)Cc1ccc(-c2ccc(C(F)(F)F)cc2)c(-c2ccc(C(F)(F)F)cc2)c1`, the results for the IC50 (in experiment [1]; in the experiment with SH-SY5Y) were over 20 µM and over 100 µM, respectively. Moreover, the pIC50 at Gamma-secretase [2] is listed as 5.7; on Gamma-secretase [4], 5.7; on Gamma-secretase [3], under 4.7; at Gamma-secretase [9] it was under 4; on Gamma-secretase [10], under 4. The Activity entry in experiment [5] and in [7] was “Dose-dependent effect” each time. The inhibition stood at 23% in the experiment with CV-1 and 13% in experiment [8]. Moreover, the negative logarithm of the EC50 (pEC50) at Gamma-secretase [6] was 5.1.
With `O=C([O-])C[C@@H]1CCN([C@H](c2ccc(C(F)(F)F)cc2)c2ccc(C(F)(F)F)nc2)[C@H](c2ccc(C(F)(F)F)cc2)C1.[Na+]`, in experiment [1], the IC50 was 7.94 µM. Also, the figures for the pIC50 at Gamma-secretase [2] and on Gamma-secretase [3] were 5.9 and “<= 4.8”, respectively. Besides, the inhibition in experiment [8] came to 33%.
Take `CCCCC[C@H](c1ccc(C(F)(F)F)nc1)N1CC[C@@H](CC(=O)[O-])C[C@H]1c1ccc(C(F)(F)F)cc1.[Na+]`: the concentration for half-maximal inhibition (IC50) in experiment [1] was 15.8 µM. Besides, the values for the pIC50 on Gamma-secretase [2] and at Gamma-secretase [3] were 5.9 and 5.1, respectively.
Regarding `CC(C)CC[C@H](c1ccc(C(F)(F)F)nn1)N1CC[C@@H](CC(=O)[O-])C[C@H]1c1ccc(C(F)(F)F)cc1.[Na+]`, in experiment [1], the IC50 is over 20 µM. In addition, the negative-log IC50 (pIC50) was found to be 5.9 on Gamma-secretase [2] and 4.6 at Gamma-secretase [3]. Besides, the inhibition in the experiment with CV-1 stood at 17%.
`CC(C)[C@H](O)C(=O)N[C@@H](C)C(=O)N[C@@H]1C(=O)N(C)CCc2ccccc21` [SEMAGACESTAT]: the figures for the IC50 (in experiment [1]; with SH-SY5Y) were 0.316 µM and over 100 µM, respectively. Besides, the pIC50 at Gamma-secretase [2] came to 7.4; on Gamma-secretase [4], 6.9; at Gamma-secretase [3], 7.4; on Gamma-secretase [9], 7; on Gamma-secretase [10] it was 6.7. Moreover, the Activity entry in [5] and in experiment [7] was “Dose-dependent effect” throughout. Besides, the pEC50 at Gamma-secretase [6] was found to be 6.9.
On to `CC(C)CC[C@H](c1ccnc(C(F)(F)F)n1)N1CC[C@@H](CC(=O)[O-])C[C@H]1c1ccc(C(F)(F)F)cc1.[Na+]`, for which the IC50 in experiment [1] was 3.98 µM. The figures for the pIC50 on Gamma-secretase [2] and on Gamma-secretase [3] were 6.4 and 4.9, respectively.
On to `O=C([O-])C[C@@H]1CCN([C@H](CCc2ccccc2)c2ccc(C(F)(F)F)nc2)[C@H](c2ccc(C(F)(F)F)cc2)C1.[Na+]`, for which the IC50 in experiment [1] is over 20 µM. Moreover, the pIC50 is reported as 5.7 on Gamma-secretase [2] and under 4.7 on Gamma-secretase [3]. Besides, the inhibition came to 32% in the experiment with CV-1 and 40% in experiment [8].
Take `CC(C)CC[C@H](c1ccc(C2CC2)nc1)N1CC[C@@H](CC(=O)[O-])C[C@H]1c1ccc(C(F)(F)F)cc1.[Na+]`: in [1], the IC50 is over 20 µM. Besides, the negative logarithm of the IC50 (pIC50) was 6.2 at Gamma-secretase [2] and under 4.7 at Gamma-secretase [3]. Also, the inhibition in the experiment on CV-1 is 15%; in experiment [8], 31%.
With `Cc1cccc([C@@H](CCC(C)C)N2CC[C@@H](CC(=O)[O-])C[C@H]2c2ccc(C(F)(F)F)cc2)n1.[Na+]`, the half-maximal inhibitory concentration (IC50) in [1] was over 20 µM. Further, the pIC50 on Gamma-secretase [2] is recorded as 5.9; on Gamma-secretase [3] it was 4.8. Also, the inhibition in the experiment with CV-1 turned out to be 4%.
In the same order, the values of `CC(C)C[C@H](c1ccc(C(F)(F)F)nc1)N1CC[C@@H](CC(=O)[O-])C[C@H]1c1ccc(C(F)(F)F)cc1.[Na+]` are over 20 µM, 6.2, 4.5 and 25%.
As for `CC(C)[C@H](c1ccc(C(F)(F)F)nc1)N1CC[C@@H](CC(=O)[O-])C[C@H]1c1ccc(C(F)(F)F)cc1.[Na+]`, the IC50 in experiment [1] is over 20 µM; in the experiment on SH-SY5Y it was over 100 µM. The pIC50 is recorded as 5.4 at Gamma-secretase [2]; 6 on Gamma-secretase [4]; under 4.7 on Gamma-secretase [3]; under 4 on Gamma-secretase [9]; under 4 at Gamma-secretase [10]. Further, the Activity result in [5] and in experiment [7] was “Dose-dependent effect” throughout. The inhibition came out at 21% in the experiment on CV-1 and 24% in experiment [8]. Besides, the pEC50 at Gamma-secretase [6] is given as 5.
As for `CCCC[C@H](c1ccc(C(F)(F)F)nc1)N1CC[C@@H](CC(=O)[O-])C[C@H]1c1ccc(C(F)(F)F)cc1.[Na+]`, the values for the concentration for half-maximal inhibition (IC50) (in [1]; in the experiment on SH-SY5Y) were over 20 µM and over 100 µM, respectively. Also, the negative logarithm of the IC50 (pIC50) at Gamma-secretase [2] is listed as 6.2; at Gamma-secretase [4] it was 6; at Gamma-secretase [3], 4.8; on Gamma-secretase [9] it was under 4; on Gamma-secretase [10], 4.4. For the same compound, the Activity entry in [5] and in [7] was “Dose-dependent effect” each time. For the same compound, the inhibition in the experiment on CV-1 is 33%. For the same compound, the pEC50 on Gamma-secretase [6] was 5.5.
For the compound `O=C([O-])C[C@@H]1CCN([C@@H](c2ccc(C(F)(F)F)nc2)C2CC2)[C@H](c2ccc(C(F)(F)F)cc2)C1.[Na+]`, the IC50 in experiment [1] was over 20 µM; with SH-SY5Y, over 100 µM. The pIC50 at Gamma-secretase [2] was 5.1; at Gamma-secretase [4], 6; on Gamma-secretase [3] it was 4.3; on Gamma-secretase [9] it was under 4; at Gamma-secretase [10] it was under 4. Further, the Activity result in experiment [5] and in experiment [7] was “Dose-dependent effect” each time. The inhibition with CV-1 was found to be 23%. In addition, the pEC50 at Gamma-secretase [6] came to 5.
Regarding `CC(C)CC[C@H](c1cnc(C(F)(F)F)cn1)N1CC[C@@H](CC(=O)[O-])C[C@H]1c1ccc(C(F)(F)F)cc1.[Na+]`, the IC50 in experiment [1] is over 20 µM. In addition, the results for the pIC50 on Gamma-secretase [2] and on Gamma-secretase [3] were 6.4 and 4.7, respectively. Further, the inhibition with CV-1 is 21%.
Consider `O=C([O-])C[C@@H]1CCN([C@@H](c2ccc(C(F)(F)F)nc2)C2CCCCC2)[C@H](c2ccc(C(F)(F)F)cc2)C1.[Na+]`, for which the pIC50 came out at 5.4 on Gamma-secretase [2] and 4.6 on Gamma-secretase [3].
With `O=C([O-])C[C@@H]1CCN([C@H](CC2CCC2)c2ccc(C(F)(F)F)nc2)[C@H](c2ccc(C(F)(F)F)cc2)C1.[Na+]`, the IC50 in experiment [1] was over 20 µM. Besides, the figures for the pIC50 on Gamma-secretase [2] and at Gamma-secretase [3] were 6.6 and 5.5, respectively. For the same compound, in the experiment on CV-1, the inhibition stood at 17%.
For the compound `O=C([O-])C[C@@H]1CCN([C@H](Cc2ccccc2)c2ccc(C(F)(F)F)nc2)[C@H](c2ccc(C(F)(F)F)cc2)C1.[Na+]`, the IC50 in [1] was over 20 µM. Besides, the pIC50 on Gamma-secretase [2] is reported as 5.8; at Gamma-secretase [3] it was 5. Moreover, the inhibition with CV-1 is 34%.
With `CC(C)CC[C@H](c1ncc(C(C)C)cn1)N1CC[C@@H](CC(=O)[O-])C[C@H]1c1ccc(C(F)(F)F)cc1.[Na+]`, the IC50 in experiment [1] was over 20 µM. The negative logarithm of the IC50 (pIC50) on Gamma-secretase [2] is recorded as 6.1; on Gamma-secretase [3] it was under 4.7. Also, the values for the inhibition (in the experiment with CV-1; in experiment [8]) were 27% and 22%, respectively.
In the same order, the values of `CC[C@H](c1ccc(C(F)(F)F)nc1)N1CC[C@@H](CC(=O)[O-])C[C@H]1c1ccc(C(F)(F)F)cc1.[Na+]` are over 20 µM, 5, under 4.7, 10% and 20%.
Turning to `CC(C)CC[C@H](c1ccc(C(F)(F)F)cn1)N1CC[C@@H](CC(=O)[O-])C[C@H]1c1ccc(C(F)(F)F)cc1.[Na+]`, the IC50 in [1] is 12.6 µM. The negative logarithm of the IC50 (pIC50) at Gamma-secretase [2] was determined as 6.5; on Gamma-secretase [3], 4.9.
In the same order, the values of `CC(C)CC[C@H](c1cnc(C(F)(F)F)nc1)N1CC[C@@H](CC(=O)[O-])C[C@H]1c1ccc(C(F)(F)F)cc1.[Na+]` are 20 µM, 6.4 and 4.7.
On to `CCCCCC[C@H](c1ccc(C(F)(F)F)nc1)N1CC[C@@H](CC(=O)[O-])C[C@H]1c1ccc(C(F)(F)F)cc1.[Na+]`, for which the half-maximal inhibitory concentration (IC50) in experiment [1] was 5.01 µM; with SH-SY5Y, over 100 µM. Moreover, the pIC50 on Gamma-secretase [2] is given as 6.3; at Gamma-secretase [4] it was 6; at Gamma-secretase [3] it was 4.8; at Gamma-secretase [9] it was 4; on Gamma-secretase [10], 4.6. In addition, the Activity result in experiment [5] and in experiment [7] was “Dose-dependent effect” each time. Also, at Gamma-secretase [6], the negative-log EC50 (pEC50) amounted to 6.3.
